The test system of data set [1] is Trypanosoma cruzi. Briefly: Antitrypanosomal activity against Trypanosoma cruzi Y infected in mongrel dog assessed as reduction in parasite-induced intrafascicular collagen deposition at 7 mg/kg, po BID after 180 days […]. It counts as functional, organism-based. Also noted: dose 7 mg/kg.
The subject of data set [2] is Trypanosoma cruzi. Briefly: Antitrypanosomal activity against Trypanosoma cruzi Berenice-78 infected in mongrel dog assessed as reduction in parasite-induced intrafascicular collagen deposition in right atrium at 12 mg/kg, po BID after 180 days […]. It counts as functional, organism-based. Also noted: dose 12 mg/kg. The settings on record: Cardiac atrium.

Data set [3] in a line: Half life in mongrel dog. It counts as ADME, organism-based, Canis lupus familiaris. The settings on record: in vivo.
The nature of data set [4]: Half life in po dosed human. It counts as ADME, organism-based. The settings on record: in vivo.
Data set [5] concerns Canis familiaris. Briefly: Immunostimulatory activity in mongrel dog infected with Trypanosoma cruzi Berenice-78 assessed as reduction in IL10 production in right atrium at 12 mg/kg, po BID after 180 days by semiquantitative RT-PCR. Conditions: Canis lupus familiaris, Cardiac atrium. It counts as functional, organism-based. More on the design: dose 12 mg/kg. In short, it runs like this: (§1)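 Dogs were euthanized 6 months after the end of treatment. RNA was extracted from the right atrium with acid guanidinium thiocyanate-phenol-chloroform. One microgram was DNase treated and reverse transcribed with oligo(dT) for 1 h at 42°C. IFN-γ or IL-10 cDNA was amplified with 1.5 mM MgCl2: 94°C 5 min, n cycles of 94/57/72°C, final extension 72°C 6 min. Expression was scored semiquantitatively against infected untreated and noninfected dogs.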

Data set [6] concerns Canis familiaris. Briefly: Immunostimulatory activity in mongrel dog infected with Trypanosoma cruzi Berenice-78 assessed as reduction in INFgamma production in right atrium at 7 mg/kg, po BID after 180 days by semiquantitative RT-PCR. It counts as functional, organism-based. Also noted: dose 7 mg/kg. The settings on record: Canis lupus familiaris, Cardiac atrium. In short, it runs like this:
as §1

A short description of data set [7]: Half life in human. It is filed as ADME, organism-based. The settings on record: in vivo.
Data set [8] concerns Canis familiaris. Briefly: Toxicity in mongrel dog infected with Trypanosoma cruzi Y assessed as weight loss at 12 mg/kg, po BID for 90 days started 12 to 22 days postinfection measured after 6 months. The settings on record: in vivo, 4383 h. It counts as organism-based, Canis lupus familiaris. Also noted: dose 12 mg/kg, route oral. In short, it runs like this: (§2)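 Body weight gain, in kg, was recorded for infected dogs 1 day and 6 months after the end of oral b.i.d. treatment. Treated animals were compared with infected untreated and noninfected control groups.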

For data set [9], the system named is Canis familiaris. Briefly: Toxicity in mongrel dog infected with Trypanosoma cruzi Y assessed as weight loss at 7 mg/kg, po BID for 90 days started 12 to 22 days postinfection measured after 6 months. Also noted: dose 7 mg/kg, route oral. It is filed as organism-based, Canis lupus familiaris. The settings on record: in vivo, 4383 h. The essentials: as §2
For data set [10], the system named is Canis familiaris. Briefly: Toxicity in mongrel dog infected with Trypanosoma cruzi Berenice-78 assessed as weight loss at 12 mg/kg, po BID for 90 days started 12 to 22 days postinfection measured after 6 months. Conditions: in vivo, 4383 h. More on the design: dose 12 mg/kg, route oral. It is filed as organism-based, Canis lupus familiaris. In short, it runs like this:
as §2

Data set [11] deals with Canis familiaris. Briefly: Toxicity in mongrel dog infected with Trypanosoma cruzi Berenice-78 assessed as weight loss at 7 mg/kg, po BID for 90 days started 12 to 22 days postinfection measured after 6 months. It is filed as organism-based, Canis lupus familiaris. The settings on record: in vivo, 4383 h. Also noted: dose 7 mg/kg, route oral. In short, it runs like this: as §2

Data set [12] concerns Trypanosoma cruzi. Briefly: Antimicrobial activity against Trypanosoma cruzi Y infected in mongrel dog assessed as suppression of microbial proliferation at 12 mg/kg, po BID started 12 to 22 days postinfection measured after 1 day. It is filed as functional, organism-based. Also noted: dose 12 mg/kg. The essentials:
(§3)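 Mongrel dogs, 4 months old, dewormed and vaccinated, were inoculated with 2.0 × 10^3 bloodstream trypomastigotes/kg. Oral b.i.d. (q12h) dosing began 12 to 22 days postinfection, once parasitemia appeared. Dosing ran 90 days at 12 mg/kg and 60 days at 7 mg/kg, with 5 dogs per group. Parasitemia was read by fresh-blood examination of marginal ear vein blood from day 10 of infection until parasites were undetectable.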

The subject of data set [13] is Trypanosoma cruzi. Briefly: Antimicrobial activity against Trypanosoma cruzi Berenice-78 infected in mongrel dog assessed as suppression of microbial proliferation at 7 mg/kg, po BID started 12 to 22 days postinfection measured after 1 day. It counts as functional, organism-based. More on the design: dose 7 mg/kg. The essentials:
as §3

Data set [14] has as its system Trypanosoma cruzi. Briefly: Antimicrobial activity against Trypanosoma cruzi Y infected in mongrel dog assessed as survival of dog at 7 mg/kg, po BID started 12 to 22 days postinfection measured after 1 day. It counts as functional. The essentials:
(§4)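 Four-month-old mongrel dogs (five per group) received 2.0 × 10^3 Y or Berenice-78 bloodstream trypomastigotes/kg. Oral dosing began 12–22 days postinfection, when parasitemia was detected by fresh blood examination: 12 mg/kg q12h for 90 days, or 7 mg/kg q12h for 60 days. Ear-vein blood was checked from day 10. Mortality was expressed as the cumulative percentage of dead animals.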

For data set [15], the system named is Trypanosoma cruzi. Briefly: Antimicrobial activity against Trypanosoma cruzi Berenice-78 infected in mongrel dog assessed as survival of dog at 7 mg/kg, po BID started 12 to 22 days postinfection measured after 1 day. It is filed as functional. In short, it runs like this:
as §4

The subject of data set [16] is Trypanosoma cruzi. Briefly: Antimicrobial activity against Trypanosoma cruzi Y infected in mongrel dog assessed as parasite level in blood of dog at 12 mg/kg, po BID started 12 to 22 days postinfection measured after 6 months by PCR analysis. It is filed as functional. In short, it runs like this: (§5)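 Blood PCR for T. cruzi on treated dogs (n = 5 per group) at 1 and 6 months posttreatment. Each reaction took 2 μl blood DNA template in Tris-HCl pH 9.0, 75 mM KCl, 3.5 mM MgCl2 and 0.2 mM dNTPs. Cycling was 95°C 5 min, then 2 cycles annealing at 30°C, 33 cycles at 40°C, and 72°C 5 min. Products were run on 6% polyacrylamide and silver stained. Reported as rate of positive animals.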

The subject of data set [17] is Trypanosoma cruzi. Briefly: Antimicrobial activity against Trypanosoma cruzi Berenice-78 infected in mongrel dog assessed as parasite level in blood of dog at 7 mg/kg, po BID started 12 to 22 days postinfection measured after 30 days by PCR analysis. It counts as functional. In short, it runs like this:
as §5

Data set [18] concerns Canis familiaris. Briefly: Immunostimulatory activity in mongrel dog infected with Trypanosoma cruzi Y assessed as production of antibody IgG at 12 mg/kg, po BID for 90 days measured up to 30 days by ELISA. It counts as functional, organism-based. More on the design: dose 12 mg/kg. The settings on record: Canis lupus familiaris. The essentials: (§6)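 Serum was taken before inoculation and then monthly until 6 months posttreatment, and stored at −80°C. ELISA plates were coated with alkaline extract of Y-strain parasites grown to exponential phase in LIT medium. Bound total IgG or IgG2 was detected with peroxidase-labeled anti-dog conjugates and read at 490 nm. Cutoff was the mean absorbance of 10 uninfected dogs plus 2 SD.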
On the technique in general: In an ELISA, binding on a coated surface is turned into a signal by an enzyme label.

The test system of data set [19] is Canis familiaris. Briefly: Immunostimulatory activity in mongrel dog infected with Trypanosoma cruzi Y assessed as production of antibody IgG at 7 mg/kg, po BID for 90 days measured up to 30 days by ELISA. It is filed as functional, organism-based. Also noted: dose 7 mg/kg. Conditions: Canis lupus familiaris. In short, it runs like this: as §6
Data set [20] concerns Canis familiaris. Briefly: Immunostimulatory activity in mongrel dog infected with Trypanosoma cruzi Berenice-78 assessed as production of antibody IgG at 12 mg/kg, po BID for 90 days measured up to 30 days by ELISA. It is filed as functional, organism-based. Also noted: dose 12 mg/kg. Conditions: Canis lupus familiaris. In short, it runs like this: as §6
Data set [21] deals with Canis familiaris. Briefly: Immunostimulatory activity in mongrel dog infected with Trypanosoma cruzi Berenice-78 assessed as production of antibody IgG2 at 12 mg/kg, po BID for 90 days measured up to 30 days by ELISA. It counts as functional, organism-based. Conditions: Canis lupus familiaris. More on the design: dose 12 mg/kg. In short, it runs like this: as §6
Data set [22] has as its system Canis familiaris. Briefly: Immunostimulatory activity in mongrel dog infected with Trypanosoma cruzi Berenice-78 assessed as production of antibody IgG at 7 mg/kg, po BID for 90 days measured up to 30 days by ELISA. It is filed as functional, organism-based. Also noted: dose 7 mg/kg. Conditions: Canis lupus familiaris. The essentials:
as §6

The subject of data set [23] is Canis familiaris. Briefly: Toxicity in mongrel dog infected with Trypanosoma cruzi Y assessed as weight loss at po BID for 90 days started 12 to 22 days postinfection measured after 1 day. The settings on record: in vivo, 24 h.
For data set [24], the system named is Trypanosoma cruzi. Briefly: Antitrypanosomal activity against Trypanosoma cruzi Y infected in mongrel dog assessed as reduction in parasite-induced intrafascicular collagen deposition in right atrium at 12 mg/kg, po BID after 180 days. The settings on record: Cardiac atrium.

Each structure is given as a SMILES string. Activity calls are given as the source filed them.

What is called half-life is the time needed for the level to fall by half in the phase considered. In the case of `C[C@@H](c1nc(-c2ccc(C#N)cc2)cs1)[C@](O)(Cn1cncn1)c1ccc(F)cc1F` [RAVUCONAZOLE], the outcome in data set [1], in [2], in data set [5], in [6], in data set [18] and in data set [19] was Active. Besides, the outcome in [20], in [21], in data set [22] and in data set [24] was Active. Also, the half-life in data set [3] is 8.8 h; in data set [4], at least 120 h; in data set [7], 96 h. For the same compound, the Activity result in data set [8], in [9], in data set [10], in data set [11], in [12] and in [13] was “Non-toxic” each time. In addition, the Activity in data set [14] was 100%; in data set [15], 100%; in [16] it was 60%; in data set [17], 60%; in data set [23], “Non-toxic”.

For the origin of these results see ChEMBL document CHEMBL1629684, “Effects of ravuconazole treatment on parasite load and immune response in dogs experimentally infected with Trypanosoma cruzi” (Antimicrob Agents Chemother, 2010).
